Experimental data reported in PubChem BioAssay AID1217 (Sanford-Burnham Center for Chemical Genomics, 2008).
Among all 190,000 compounds or so, about 1,300 (0.68%) were called active. This is one part of a sample in which actives are shown more often than they occur.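 The calls were made as follows: active = primary screen inhibition at 20 µM above a set limit (cut at about 50% in these data); inactive = the rest.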

Test system: diaphorase (Clostridium kluyveri)
Test: diaphorase inhibitors and chemical oxidizers, primary screen, counter-screen for diaphorase-coupled primary assays, biochemical, uHTS, resorufin fluorescence (AID 1217);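 also: plate controls were DMSO with full reaction for no effect and wells lacking NADH for full effect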
Conditions: diaphorase resazurin-to-resorufin fluorescence, NADH, 16 min; at 20 µM; stronger effect = higher value; bacterial (C. kluyveri) enzyme, not human
Procedure, shortened: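 Benchmarks: positive control wells lacking NADH, neutral wells with DMSO only. System: bacterial diaphorase enzyme (C. kluyveri). Input: 0.14 U/mL diaphorase, enzyme working solution. Detection: resorufin fluorescence, excitation 544 nm, emission 590 nm. Times: 16-min room-temperature incubation before reading.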

Row | Structure (SMILES) | inhibition
1 | O=C(N1CCCCC1)N1CCN(C(=O)N2CCCCC2)CC1 | -5.4% (inactive)
2 | Cc1cccc(NC(=O)c2sc3nc4c(c(-c5ccco5)c3c2N)CCC4)c1 | 61.2% (active)
3 | COc1ccc(NC(=S)NCCN2CCC(C)CC2)cc1 | -1.3% (inactive)
4 | O=[N+]([O-])c1c(NCCO)cc(Sc2nc3ccccc3s2)c2nonc12 | 58% (active)
5 | S=C(Cc1ccc(Cl)cc1)N1CCOCC1 | -0.3% (inactive)
6 | Cc1ccnc(Nc2nc3ccccc3s2)n1 | -16.3% (inactive)
7 | O=C(CSc1ccc2nnc(-c3ccccc3)n2n1)N1CCCc2ccccc21 | 56.2% (active)
8 | O=C(C1CCN(S(=O)(=O)c2ccc(Br)s2)CC1)N1CCN(C2CCCCC2)CC1 | 18.2% (inactive)
9 | CCCCN(C)C(=O)c1ccc2c(c1)N(CC)C(=O)c1ccccc1S2(=O)=O | 4.6% (inactive)
10 | Cc1cc2c(cc1C)[n+](C)cn2CC(O)COCC1CC=CCC1 (stereo not drawn) | 1.5% (inactive)
11 | Cc1ccc(NC(=O)CSc2nnc(COc3ccccc3C)o2)cc1 | 55.6% (active)
12 | O=C(CCN1C(=O)c2ccccc2C1=O)NCCCn1ccnc1 | -0.3% (inactive)
13 | O=C(CSc1nnc(-c2cccnc2)n1Cc1ccco1)c1ccc(Cl)cc1 | 16.4% (inactive)
14 | COC(=O)c1ccc(C(=O)OC)c(NC(=S)N2CCN(c3ccc(F)cc3)CC2)c1 | 11.5% (inactive)
15 | COc1cccc(/C=N/Nc2ncc(C(F)(F)F)cc2Cl)c1O | 0% (inactive)
16 | CCCCNC(=O)c1ccc(-n2c(=S)[nH]c3ccccc3c2=O)cc1 | 6.2% (inactive)
17 | O=C(Oc1ccccc1)c1ccc2nccnc2c1 | 6.5% (inactive)
18 | Cc1ccc2[nH]c(=O)c(-c3nc4c(C)cccn4c3NCc3ccco3)cc2c1 | 51.5% (active)
19 | COc1ccc(C=Nc2cccc3ncccc23)cc1 | 39.7% (inactive)
20 | CCn1c(O)c(N=NC(=O)c2cccc(S(=O)(=O)N3CCCCC3)c2)c2ccccc21 | 29.2% (inactive)

Row | Structure (SMILES) | inhibition
21 | Cc1csc(NC(=O)NC2(C(F)(F)F)Oc3ccccc3O2)n1 | 38.6% (inactive)
22 | CN(Cc1ccccc1)C(=O)COC(=O)c1ccccc1Nc1ccccc1 | 28.3% (inactive)
23 | N#CC1=C(N)Oc2[nH]c(=S)[nH]c(=O)c2C12C(=O)Nc1ccccc12 (stereo not drawn) | 25.5% (inactive)
24 | Cc1nc(-c2ccccc2)sc1C(=O)/C=C/c1ccccc1 | 13.8% (inactive)
25 | Cc1cc(OCC(=O)NC2CCN(C)CC2)ccc1[N+](=O)[O-] | 3.6% (inactive)
26 | O=C(Cc1cccs1)Nc1nnc(SCc2ccc(F)cc2)s1 | 11.1% (inactive)
27 | COC(=O)C1=C(C)NC(=O)CC1c1ccccc1OC (stereo not drawn) | 6.8% (inactive)
28 | Cc1cccc(Oc2c([N+](=O)[O-])c(=O)n(C)c3ccccc23)c1 | 94.1% (active)
29 | c1ccc(-c2nnc3n2NC(c2ccc4c(c2)OCO4)S3)cc1 (stereo not drawn) | 50% (active)
30 | Cc1csc(SCC(=O)Nc2sccc2C#N)n1 | -2.4% (inactive)
31 | Cc1nc2sc(C(=O)c3ccccc3)c(N)c2c2c1CCCC2 | 28.7% (inactive)
32 | Oc1c(C=Nc2cccc3nsnc23)ccc2ccccc12 | 62.8% (active)
33 | C#Cc1ccc([C@@H]2C=C(C(=O)O)O[C@H](OCCCCO)C2)cc1 | 15% (inactive)
34 | CC(C)CC(=O)NC(=S)NNC(=O)c1cccc([N+](=O)[O-])c1 | 58.7% (active)
35 | O=C(COC(=O)/C=C/c1ccc(S(=O)(=O)N2CCCCCC2)cc1)NCc1ccccc1Cl | 7.9% (inactive)
36 | COc1ccc(OC)c2[nH]c(=O)c(CCNC(=O)C(C)(C)C)cc12 | 2.9% (inactive)
37 | CCN1CCN(C(c2cccnc2)c2cc(Cl)c3cccnc3c2O)CC1 (stereo not drawn) | 54.7% (active)
38 | CCCc1[nH]nc2c1C(c1c(C)nn(-c3ccccc3)c1Cl)C(C#N)=C(N)O2 (stereo not drawn) | 26.8% (inactive)
39 | Cc1nc(-c2ccccc2)cn2c1nc1ccccc12 | 16% (inactive)
40 | CCOC(=O)N1CCN(C(c2cccnc2)c2ccc3cccnc3c2O)CC1 (stereo not drawn) | 48.3% (inactive)

Row | Structure (SMILES) | inhibition
41 | Cc1ccc(NS(=O)(=O)c2ccc(C)c(NC(=O)COc3ccc4ccccc4c3)c2)c(C)c1 | 30.9% (inactive)
42 | CCNc1ccc(C(=O)OCC(=O)N2c3ccccc3NC(=O)C2(C)C)cc1[N+](=O)[O-] | 19.8% (inactive)
43 | O=C(NNC(=O)C1CCN(c2ncccn2)CC1)c1ccccc1 | -1.9% (inactive)
44 | O=C(Cn1nnc(-c2ccccc2)n1)NCc1ccc2c(c1)OCO2 | -5.8% (inactive)
45 | CCOc1cc(/C=N/NC(=O)c2ccc(CSc3nncn3C)cc2)ccc1OCC(=O)N1CCOCC1 | -14% (inactive)
46 | CC1=CC(C)(C)N(C(=O)CSc2nnc(-c3ccccc3)o2)c2ccc(C)cc21 | 6.9% (inactive)
47 | CCCCCC(=O)Nc1ccc(C(=O)N/N=C/c2ccc([N+](=O)[O-])cc2)cc1 | 4.9% (inactive)
48 | O=C(CN1CCOCC1)Nc1c(-c2ccccc2)c2cc(Br)ccc2[nH]c1=O | 12.8% (inactive)
49 | CN1CCN(/N=C/c2ccc(-c3ccc([N+](=O)[O-])cc3)o2)CC1 | -3.7% (inactive)
50 | C/C(=C\c1ccco1)C1Nc2cccc3cccc(c23)N1 | 69.5% (active)
51 | Cc1cccc(C)c1NC(=O)CSc1nnc(-c2ccccc2)n1Cc1ccc2c(c1)OCO2 | -6.5% (inactive)
52 | OCCC1CN(Cc2cccn2-c2nccs2)CCN1CCc1ccccc1 (stereo not drawn) | 18.5% (inactive)
53 | O=C(/C=C/c1ccc(F)cc1)NCCNC(=O)/C=C/c1ccc(F)cc1 | 3.6% (inactive)
54 | O=C(COC(=O)c1ccccc1SCC(=O)NC1CCCCC1)NC1CCCCC1 | 3.2% (inactive)
55 | O=C(CCn1ccc([N+](=O)[O-])n1)Nc1nccs1 | 9.2% (inactive)
56 | Cc1noc(/C=C/c2ccco2)c1S(=O)(=O)N1CCC(C(=O)Nc2ccc(Cl)cn2)CC1 | 14.1% (inactive)
57 | COc1cccc(CN(C)CC(=O)Nc2ccccc2C(=O)Nc2ccccc2)c1 | 26.6% (inactive)
58 | COC(=O)C[n+]1cccc2ccccc21 | 2.1% (inactive)
